PubChem BioAssay AID638 (SRMLSC, 2007)
Out of some 1,300 compounds screened, about 65 (5%) were called active.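 How the source made its calls: active means growth inhibition reaching a set limit at one or more tested doses; inactive means the rest.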 Not all results are given here. Results with a measured potency or affinity are listed apart.

Experiment: growth inhibition of wild-type E. coli, dose response, BW25113 wild type, OD615 (AID 638)
Conditions: at 100 µM (top of the series) unless noted
Method in brief: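 assay system = wild-type Escherichia coli strain BW25113 growth | medium = Kanamycin-supplemented LB broth | measured by = optical density (absorbance) at 615 nm | timing = bacterial exposure to compound 20 h at 37 °C | doses = compound concentration series | measure = IC50 from 4-parameter logistic, bounds fixed 0–100% | controls = chloramphenicol 30 µM control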

Growth inhibition, inactive:
CCc1ccc2[nH]c(=O)c(C(c3nnnn3CCOC)N3CCN(c4ccc(F)cc4)CC3)cc2c1 (stereo not drawn) -0.14%, Cc1cc(N2CCN(C(c3ccccc3)c3ccccc3)CC2)n2ncnc2n1 6.9%, Cc1cc(N2CCC(C)CC2)nc(-n2nc(C)cc2C)n1 -4.79%, Nc1nc(CN2CCN(c3cccc(Cl)c3)CC2)nc(N2CCCc3ccccc32)n1 4.24%, CCOC(=O)C1CCCN(c2ncnc3c2cnn3-c2ccc(Cl)cc2)C1 (stereo not drawn) -11.7%, Cc1ccc(-c2nnc3sc(CCc4ccccc4)nn23)cc1 9.95%, CCOC(=O)c1cn(CC)c2cc(N3CCOCC3)c(F)cc2c1=O 4.05% [at 50 µM], CCCc1cc(C(=O)Nc2cccc(Cl)c2)no1 12.5%, Cc1ccc(Cl)cc1N1CCN(C(=O)c2ccc(NS(=O)(=O)c3c(C)noc3C)cc2)CC1 -7.75%, COc1ccc(-c2cc3nc4c(c(N5CCC6(CC5)OCCO6)n3n2)CCCC4)cc1 0.64%, O=C(OC1CCc2ccccc2C1=O)c1ccccc1O (stereo not drawn) 9.44%, CSc1nc2ccc(NS(=O)(=O)c3ccc4c(c3)OCCO4)cc2s1 -7.17%, CC1CCCCC1n1c(=S)[nH]c2ccccc2c1=O (stereo not drawn) -0.57%, COc1ccc(OC)c(S(=O)(=O)n2cnc3cc(C)c(C)cc32)c1 -5.06%, CCOC(=O)c1ccccc1NC(=O)C(C)Oc1ccccc1 (stereo not drawn) -0.25%, Cc1ccccc1S(=O)(=O)Cc1ccc(C(=O)N2CCN(c3cccc(C)c3C)CC2)o1 7.63%, N#C/C(=C\c1cccs1)Sc1nc2ccccc2s1 -8.78%, O=C(Nc1ccc2nc(-c3cccs3)[nH]c2c1)c1ccco1 15%, CCC(Oc1ccccc1)C(=O)Nc1ccc(-c2nnc(-c3ccco3)o2)cc1 (stereo not drawn) -9.73%, O=C(NCc1ccco1)C(c1cccs1)N(C(=O)C1COc2ccccc2O1)c1cccc(O)c1 (stereo not drawn) 1.03%, C=CCOC(=O)C(C#N)c1nc2ccccc2nc1N1CCCC1 (stereo not drawn) -1.85%, O=C(Nc1nc2ccccc2s1)C1CCCN1S(=O)(=O)c1ccc(Cl)cc1 (stereo not drawn) -7.08%, O=c1[nH]c(=O)n(C2CCCCCC2)c(O)c1C=NCc1ccc(F)cc1 -0.14%, CC1CCCc2sc3nc(NCc4ccco4)n4ncnc4c3c21 (stereo not drawn) -3.17%, CC1=C(C#N)c2nc(N)c(C#N)c(C)c2/C1=C\c1ccccc1 -0.01%, CCCOc1ccc(C2C(C(=O)c3ccc(C)o3)=C(O)C(=O)N2Cc2cccnc2)cc1 (stereo not drawn) 6.33%, CCOC(=O)c1cc2sccc2n1Cc1ccc(C#N)cc1 -10.3%, N#CC1=C(N)NC(SCc2ccccc2)=C(C#N)C12CCCCC2 12.1%, CC(C)(C)C(=O)Cn1c(=N)n(Cc2ccccc2)c2ccccc21 1.06%, CCOC(=O)C1=C(C)NC(SCC(=O)Nc2cc(C)on2)=C(C#N)C1c1cccs1 (stereo not drawn) 3.97%, CCn1c(C(=O)N2CCC(Cc3ccccc3)CC2)cc2sccc21 -18.6%, CCOC(=O)N1CCN(C(=O)COc2ccc(S(=O)(=O)Nc3ccc(OCC)cc3)cc2)CC1 3.01%, CCOC(=O)c1cn(CC)c2cc(N3CCSCC3)c(F)cc2c1=O 10.1%, Cc1ccc(NC(=O)c2nnn(-c3cc(C)cc(C)c3)c2N)cc1 -3.73%, COc1ccc(OC)c(S(=O)(=O)N2CCN(c3c(C)cccc3C)CC2)c1 -10%, C(=C\c1ccccc1)/CN1CCN(c2ncnc3c2oc2ccccc23)CC1 -1.65%, Cc1onc(-c2ccccc2)c1C(=O)OCC(=O)c1ccccc1 1.87%, c1csc(-c2nc3nc4ccccc4nc3n2Cc2ccc3c(c2)OCO3)c1 -7.29%, O=c1n(Cc2ccccc2)c2cc(Cl)cnc2n1Cc1ccccc1 6.2%, COC(=O)c1ccsc1NC(=O)CN1CCN(c2ccc(F)cc2)CC1 -9.19%, O=c1c2c(nc3c(-c4cccc5ccccc45)c[nH]n13)CCC2 -1.35%, Cc1ccc(-c2csc3ncnc(Sc4nnc(CN5CCCCCC5=O)o4)c23)cc1 5.4%, Cc1ccc(C2c3c(-c4ccccc4O)n[nH]c3C(=O)N2Cc2ccncc2)cc1 (stereo not drawn) -4.25%, C=CCn1c(NC(C)c2cc(Cl)ccc2O)nc2ccccc21 (stereo not drawn) 13.7%, CCCCCOC(=O)c1ccc(NC(=O)c2ccco2)cc1 -0.06%, O=C(Nc1ccc2c(c1)CCC2)C1COc2ccccc2O1 (stereo not drawn) 7.62%, COCc1cc(C)nc2sc3c(=O)oc(C)nc3c12 10.4%, COc1nc(N(c2ccccc2)c2ccccc2)nc(-n2ccnc2)n1 12.7%, CN(C)c1ccc(/C=N/n2ncc3ccccc32)cc1 -3.99%, CC1=CC(C)(C)N2C(=O)C3(SCC(=O)N3c3ccc(O)cc3)c3cc(C)cc1c32 (stereo not drawn) 1.81%, Cc1ccc(C)c(Cn2c(CN(C)Cc3ccccc3)nc3c2c(=O)n(C)c(=O)n3C)c1 -10%, CCCn1c(CNc2ccc(Br)cc2)nc2ccccc21 7.8%, Cc1ccccc1CSc1nc2n(n1)C(c1cccs1)C1=C(CCCC1=O)N2 (stereo not drawn) -14.8%, N#Cc1nc(Cc2ccccc2)oc1NCc1ccccc1Cl 14.5%, CCCCCSc1nnc(-c2cc(Br)ccc2N)c(=O)[nH]1 -4.38%, CCSc1nnc(NC(=O)c2nc(-c3ccccc3)n(-c3ccccc3)n2)s1 -4.83%, CCN(CC)c1ccc(C(=O)Nc2cccc(F)c2)cc1 0.51%, O=C1CC(c2ccco2)CC2=C1C1c3ccccc3C(=O)N1c1ccccc1N2 (stereo not drawn) -3.27%, CCOC(=O)c1cnc(-n2nc(C)cc2C)nc1NC1CCCCC1 -4.22%, CCc1cc2c3c(c(=O)oc2cc1O)CCCC3 -5.58%, Cc1onc(-c2ccccc2)c1C(=O)Nc1nnc(COc2ccc(Cl)cc2)s1 -9.06%, O=C(NC1CCCC1)c1sc(=S)n2c1[nH]c(=O)c1ccccc12 -2.92%, N#Cc1nc(Cc2cccc3ccccc23)oc1NCCCn1ccnc1 2.47%, CCCCn1c(NC(=O)c2ccccc2)c(C#N)c2nc3ccccc3nc21 -8.7%, Cc1cccc(Nc2nc(-c3ccccn3)cs2)n1 4.37%, CCOC(=O)Cc1nnc2c(Nc3ccccc3F)nc3nonc3n12 -6.59%, CCc1c(O)nc(SCC(=O)Nc2ccc(C)cc2)n(C2CCCCC2)c1=O -10.1%, Cc1cc(N2CCCCC2)nc(SCc2ccc(C#N)cc2)n1 -5.55%, CCn1c(=O)c(C(=O)Nn2c(C)nc3ccccc3c2=O)c(O)c2ccccc21 2.63%, CC(C)OCCCNc1ncnc2c1[nH]c1ccccc12 8.07%, CCCCCc1cc(O)c2c(C)cc(=O)oc2c1 7.24%, CC1CCCCN1S(=O)(=O)c1ccc(C(=O)Nc2nnc(-c3cccs3)o2)cc1 (stereo not drawn) 2.23%, CC(C)(C)C1CCC2(CC1)C(C#N)=C(SCC(=O)NC1CCCCC1)NC(=O)C2C#N (stereo not drawn) 12.2%, COc1ccccc1-c1cc(C(=O)NCc2ccc(F)cc2)no1 -0.01%, COC(=O)c1c(NC(=O)Cc2cccs2)sc2c1CCCC2 2.67%, COc1ccccc1N1CCN(C(=O)c2cc(-c3ccc(C)cc3)on2)CC1 -0.92%, Cc1nn(-c2ccccc2)c(C)c1C(=O)Nc1nnc(-c2ccco2)o1 9.7%, c1ccc(-c2nc(N3CCCCCC3)c3ccccc3n2)nc1 17.1% [at 50 µM], O=C(Nc1nnc(-c2cccs2)o1)c1cccc(Oc2ccccc2)c1 12.7%, COc1ccc2nc(SCC(=O)N(C)C3CCCCC3)c(C#N)cc2c1 -2.36%, CCOc1ccccc1N1CCN(C(=O)Nc2ccc(F)c(Cl)c2)CC1 -9.1%, CCCOc1ccc2oc(=O)c3c(c2c1)CCCN3C(=O)CN1CCc2ccccc2C1 0.92%, COc1cc(NS(=O)(=O)c2ccc(Br)cc2)c(OC)cc1NC(=O)c1ccco1 -12%, CCOC(=O)N1CCN(c2nc(N(c3ccccc3)c3ccccc3)nc(-n3ccnc3)n2)CC1 -3.06%, Cc1ccc(-n2c(=O)[nH]cc(C(=O)Nc3ccc4c(c3)OCCO4)c2=O)cc1C -5.27%

Growth inhibition, active:
O=C(Nc1nc2n(n1)C(c1ccc(Cl)cc1)CC(c1ccc(Cl)cc1)N2)c1ccco1 (stereo not drawn) 13%, O=C1OC(c2ccc(O)cc2)(c2ccc(O)cc2)c2ccccc21 24.6%, N#CC1=C(SCC(=O)NC23CC4CC(CC(C4)C2)C3)NC(=O)C(C#N)C12CCCCC2 (stereo not drawn) 18.1%
